Measurements from ChEMBL document CHEMBL5096224, “First-in-Class Dual Mechanism Ferroptosis-HDAC Inhibitor Hybrids” (J Med Chem, 2022).
pIC50: −log10 of the molar value. Calls of active or inactive are those of the source. The rule behind the calls is not given here.

Legend:
HCT-116 = assay: Cytotoxicity against human HCT-116 cells assessed as reduction in cell viability incubated for 30 mins by methylene blue staining based analysis; conditions: HCT-116, 0.5 h
[1] = target: T1, Protein deacetylase HDAC6 (Homo sapiens, UniProt Q9UBN7); assay: Inhibition of full length C-terminal FLAG-tagged human recombinant HDAC6 expressed inSf9 insect cells; set-up: species or system Sf9
T1 sequence (Q9UBN7 whole entry): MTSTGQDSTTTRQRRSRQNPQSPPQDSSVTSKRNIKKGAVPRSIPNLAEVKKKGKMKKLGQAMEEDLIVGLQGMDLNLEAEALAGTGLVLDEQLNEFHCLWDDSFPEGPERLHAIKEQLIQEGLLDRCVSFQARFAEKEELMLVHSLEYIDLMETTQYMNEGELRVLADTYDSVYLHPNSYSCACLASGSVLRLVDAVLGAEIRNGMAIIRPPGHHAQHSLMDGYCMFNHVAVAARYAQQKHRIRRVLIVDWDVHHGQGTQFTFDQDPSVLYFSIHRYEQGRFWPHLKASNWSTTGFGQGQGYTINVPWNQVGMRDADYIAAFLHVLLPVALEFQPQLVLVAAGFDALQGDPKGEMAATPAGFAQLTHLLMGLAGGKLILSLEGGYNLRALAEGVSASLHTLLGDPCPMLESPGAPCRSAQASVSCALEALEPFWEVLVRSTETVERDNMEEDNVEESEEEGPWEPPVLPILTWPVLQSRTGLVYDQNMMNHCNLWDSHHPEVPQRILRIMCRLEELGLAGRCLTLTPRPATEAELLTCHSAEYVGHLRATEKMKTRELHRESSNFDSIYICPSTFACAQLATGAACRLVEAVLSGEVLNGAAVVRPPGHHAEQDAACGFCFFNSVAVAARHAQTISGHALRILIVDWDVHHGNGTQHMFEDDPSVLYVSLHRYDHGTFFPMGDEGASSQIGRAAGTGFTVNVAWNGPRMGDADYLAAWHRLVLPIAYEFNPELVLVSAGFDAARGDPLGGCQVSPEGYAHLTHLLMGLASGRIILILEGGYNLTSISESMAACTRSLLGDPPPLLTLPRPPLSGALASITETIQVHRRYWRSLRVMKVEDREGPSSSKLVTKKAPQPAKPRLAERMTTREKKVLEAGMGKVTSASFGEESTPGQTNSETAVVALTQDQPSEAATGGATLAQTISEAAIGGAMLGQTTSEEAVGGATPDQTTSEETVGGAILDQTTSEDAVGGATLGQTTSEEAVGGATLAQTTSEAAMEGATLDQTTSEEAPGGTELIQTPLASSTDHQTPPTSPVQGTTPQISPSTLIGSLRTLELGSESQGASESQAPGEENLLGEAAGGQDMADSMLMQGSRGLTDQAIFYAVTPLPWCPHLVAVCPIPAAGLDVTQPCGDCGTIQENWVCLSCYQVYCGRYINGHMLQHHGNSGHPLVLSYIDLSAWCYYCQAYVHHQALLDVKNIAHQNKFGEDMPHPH

NCI-H522 [2] = assay: Cytotoxicity against human NCI-H522 cells assessed as reduction in cell viability incubated for 30 mins by methylene blue staining based analysis; conditions: NCI-H522, 0.5 h
Histone deacetylase 8 = target: T2, Histone deacetylase 8 (Homo sapiens, UniProt Q9BY41); assay: Inhibition of full length C-terminal his-tagged human recombinant HDAC8 expressed in Sf9 insect cells
T2 sequence (Q9BY41 whole entry): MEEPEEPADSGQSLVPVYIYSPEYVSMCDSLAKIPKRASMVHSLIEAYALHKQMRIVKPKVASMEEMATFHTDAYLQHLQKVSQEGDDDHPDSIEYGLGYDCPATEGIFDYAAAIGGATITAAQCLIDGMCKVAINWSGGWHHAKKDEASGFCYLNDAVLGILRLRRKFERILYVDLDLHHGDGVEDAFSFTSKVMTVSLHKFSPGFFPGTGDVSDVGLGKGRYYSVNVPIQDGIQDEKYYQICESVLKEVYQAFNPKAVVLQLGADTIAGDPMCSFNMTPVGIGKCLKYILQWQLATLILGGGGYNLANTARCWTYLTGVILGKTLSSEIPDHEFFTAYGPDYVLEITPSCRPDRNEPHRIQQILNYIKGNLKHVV

NCI-H522 [3] = assay: Cytotoxicity against human NCI-H522 cells assessed as reduction in cell survival at 1 to 5 uM incubated for 3 days in presence of ferroptosis inhibitor, liproxstatin-1 by methylene blue staining based analysis; type: functional; conditions: dose 1-5 µM, time 3.0 day
Histone deacetylase 1 = Histone deacetylase 1 (Homo sapiens, UniProt Q13547); assay: Inhibition of full length his6/FLAG-tagged human recombinant HDAC1(1 to 482 residues) expressed in Sf9 insect cells
Histone deacetylase 3 = Histone deacetylase 3 (Homo sapiens, UniProt O15379); assay: Inhibition of full length C-terminal his6/FLAG-tagged human recombinant HDAC3 ([…]) expressed in Sf9 insect cells
[4] = Neurotoxicity in human SH-SY5Y cells assessed as decrease in cell viability at 20 to 80 uM incubated for 3 days; type: toxicity, cell-based; conditions: 72 h, dose 20-80 µM, time 3 day
How it was run: (§1)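 SH-SY5Y cells were grown on poly-D-lysine in DMEM/F12 with 10% FBS and seeded at 15,000/well 36 h before dosing, with DMSO as vehicle. Viability was read by MTT: 2 h at 37 °C, then solubilization for 1 h and absorbance at 570. Data are triplicates from three separate experiments.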

NCI-H522 [5] = assay: Cytotoxicity against human NCI-H522 cells assessed as reduction in cell survival at 1 to 5 uM incubated for 3 days in presence of Methyl 7-(2-ethynylthiazole-4-carboxamido)heptanoate by methylene blue staining based analysis; type: functional; conditions: dose 1-5 µM, time 3.0 day
How it was run: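 Cells (5000/well, n = 3, DMEM with 10% serum, 37 °C, 5% CO2) were treated the day after plating and kept for three days. […] Survival was expressed relative to DMSO.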

[6] = Neurotoxicity in human SH-SY5Y cells assessed as decrease in cell viability at 6.665 uM incubated for 3 days; type: toxicity, cell-based; conditions: 72 h, time 3 day; how it was run: as §1
Histone deacetylase 2 = Histone deacetylase 2 (Homo sapiens, UniProt Q92769)
[7] = target: Protein deacetylase HDAC6 (Homo sapiens) (UniProt Q9UBN7); assay: Inhibition of HDAC6 in human NCI-H522 cells assessed as increase in acetylation of tubulin at 5 uM measured for 3 days by Western blot analysis; type: cell-based; conditions: time 3.0 day
NCI-H522 [8] = assay: Cytotoxicity against human NCI-H522 cells assessed as reduction in cell survival at […] incubated for 3 days by methylene blue staining based analysis; type: functional; conditions: dose 2.5 µM, time 3.0 day
Histone deacetylase 4 = Histone deacetylase 4 (Homo sapiens, UniProt P56524); assay: Inhibition of […] N-terminal GST/C-terminal his-tagged human recombinant HDAC4 (627 to 1084 residues) expressed in Sf9 insect cells
NCI-H522 [9] = assay: Induction of cell cycle arrest in human NCI-H522 cells assessed as accumulation at G1 phase 5 uM incubated for 24 to 72 hrs by PI staining based flow cytometric analysis; type: functional; conditions: time lower […], time upper […]
NCI-H522 [10] = assay: Induction of cell cycle arrest in human NCI-H522 cells assessed as accumulation at S phase 5 uM incubated for 24 to 72 hrs by PI staining based flow cytometric analysis; type: functional; conditions: time lower […], time upper […]
NCI-H522 [11] = assay: Induction of cell cycle arrest in human NCI-H522 cells assessed as accumulation at G2/M phase 5 uM incubated for 24 to 72 hrs by PI staining based flow cytometric analysis; type: functional; conditions: time lower […], time upper […]

Sequence of Histone deacetylase 1 (Q13547 whole entry, the tested form may be a part): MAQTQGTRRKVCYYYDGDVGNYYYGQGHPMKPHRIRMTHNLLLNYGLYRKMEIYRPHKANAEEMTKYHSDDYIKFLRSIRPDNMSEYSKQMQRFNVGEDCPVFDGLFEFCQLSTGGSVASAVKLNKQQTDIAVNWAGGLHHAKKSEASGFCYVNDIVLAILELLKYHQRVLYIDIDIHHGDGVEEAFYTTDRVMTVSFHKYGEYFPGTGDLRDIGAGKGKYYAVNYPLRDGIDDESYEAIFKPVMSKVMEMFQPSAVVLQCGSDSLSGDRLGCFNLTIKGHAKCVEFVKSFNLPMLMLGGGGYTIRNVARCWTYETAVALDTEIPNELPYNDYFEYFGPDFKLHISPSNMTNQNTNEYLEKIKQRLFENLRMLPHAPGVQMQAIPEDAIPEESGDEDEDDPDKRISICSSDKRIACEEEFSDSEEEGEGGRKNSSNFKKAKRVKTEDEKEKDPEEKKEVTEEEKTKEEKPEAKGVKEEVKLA
Sequence of Histone deacetylase 3 (O15379 whole entry): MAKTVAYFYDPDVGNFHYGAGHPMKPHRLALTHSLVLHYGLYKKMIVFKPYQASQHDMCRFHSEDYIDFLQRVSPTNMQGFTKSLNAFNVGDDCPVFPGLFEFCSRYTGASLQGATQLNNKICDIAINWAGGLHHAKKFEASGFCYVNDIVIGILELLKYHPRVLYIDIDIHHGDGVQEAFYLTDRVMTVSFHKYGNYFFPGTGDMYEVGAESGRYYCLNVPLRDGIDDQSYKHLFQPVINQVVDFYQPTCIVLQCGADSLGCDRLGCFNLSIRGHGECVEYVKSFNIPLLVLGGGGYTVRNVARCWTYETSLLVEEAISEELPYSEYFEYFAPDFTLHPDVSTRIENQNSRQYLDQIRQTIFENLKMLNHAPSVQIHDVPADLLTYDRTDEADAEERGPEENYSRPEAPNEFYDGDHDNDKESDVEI
Sequence of Histone deacetylase 2 (Q92769 whole entry): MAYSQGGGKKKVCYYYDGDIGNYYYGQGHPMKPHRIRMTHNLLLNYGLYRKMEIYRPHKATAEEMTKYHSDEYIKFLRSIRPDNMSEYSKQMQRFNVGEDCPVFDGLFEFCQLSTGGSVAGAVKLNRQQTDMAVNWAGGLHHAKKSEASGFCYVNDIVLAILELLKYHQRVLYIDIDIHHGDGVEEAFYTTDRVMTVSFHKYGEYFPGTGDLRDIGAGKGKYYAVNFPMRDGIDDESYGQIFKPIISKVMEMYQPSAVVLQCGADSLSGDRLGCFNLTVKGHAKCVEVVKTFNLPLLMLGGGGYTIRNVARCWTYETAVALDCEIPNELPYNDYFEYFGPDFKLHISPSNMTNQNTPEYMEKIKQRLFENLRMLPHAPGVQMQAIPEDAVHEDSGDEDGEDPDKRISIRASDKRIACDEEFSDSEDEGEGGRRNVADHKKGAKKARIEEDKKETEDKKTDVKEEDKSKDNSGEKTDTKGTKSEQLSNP
Sequence of Histone deacetylase 4 (P56524 whole entry, the tested form may be a part): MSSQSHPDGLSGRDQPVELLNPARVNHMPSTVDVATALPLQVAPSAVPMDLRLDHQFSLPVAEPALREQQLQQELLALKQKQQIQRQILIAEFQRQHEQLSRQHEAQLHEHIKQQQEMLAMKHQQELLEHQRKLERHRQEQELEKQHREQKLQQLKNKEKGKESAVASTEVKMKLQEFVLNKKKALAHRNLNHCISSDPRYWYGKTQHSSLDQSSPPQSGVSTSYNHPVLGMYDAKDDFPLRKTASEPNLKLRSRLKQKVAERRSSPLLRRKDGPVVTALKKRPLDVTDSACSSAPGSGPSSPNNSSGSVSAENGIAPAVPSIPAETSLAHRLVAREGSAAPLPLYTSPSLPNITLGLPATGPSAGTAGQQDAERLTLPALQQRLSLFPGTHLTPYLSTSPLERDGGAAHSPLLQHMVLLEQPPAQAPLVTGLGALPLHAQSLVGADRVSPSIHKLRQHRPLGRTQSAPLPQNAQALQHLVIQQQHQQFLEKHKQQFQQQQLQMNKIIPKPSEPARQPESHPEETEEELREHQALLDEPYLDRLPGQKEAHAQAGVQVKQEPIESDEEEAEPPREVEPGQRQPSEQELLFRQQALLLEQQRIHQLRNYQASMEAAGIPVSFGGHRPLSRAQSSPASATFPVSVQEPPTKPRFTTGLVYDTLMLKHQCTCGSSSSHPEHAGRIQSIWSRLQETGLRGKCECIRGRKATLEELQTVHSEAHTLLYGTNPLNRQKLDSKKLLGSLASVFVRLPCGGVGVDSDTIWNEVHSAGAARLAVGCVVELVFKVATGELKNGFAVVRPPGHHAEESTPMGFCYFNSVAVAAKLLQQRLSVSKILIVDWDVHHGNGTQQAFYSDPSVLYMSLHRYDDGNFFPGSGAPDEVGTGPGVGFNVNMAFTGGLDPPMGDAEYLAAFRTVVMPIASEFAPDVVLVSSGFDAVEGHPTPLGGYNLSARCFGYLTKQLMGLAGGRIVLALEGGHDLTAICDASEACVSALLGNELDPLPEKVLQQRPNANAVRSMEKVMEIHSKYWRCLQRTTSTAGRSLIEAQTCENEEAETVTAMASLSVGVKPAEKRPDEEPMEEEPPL

SMILES	pIC50 [1]	pIC50 (Histone deacetylase 8)	pIC50 (Histone deacetylase 1)	pIC50 (Histone deacetylase 3)	pIC50 (Histone deacetylase 2)	pIC50 (HCT-116)	pIC50 (NCI-H522 [2])	Activity (NCI-H522 [3])	also measured
C#Cc1nc(/C=C\CCCCCC(=O)NO)cs1	7.60	6.33	6.89	6.52	–	5.92	5.97	Active	–
O=C(CCCCCCNC(=O)c1csc(Br)n1)NO	–	–	–	–	–	–	–	Active	Activity [4]: Toxic; Activity (NCI-H522 [5]): Active; Activity [6]: Toxic
O=C(CCCCCCC(=O)Nc1ccccc1)NO [VORINOSTAT]	–	–	–	–	–	–	–	–	Activity (NCI-H522 [9]): Active; Activity (NCI-H522 [10]): Active; Activity (NCI-H522 [11]): Active
C#Cc1nc(C=CCCCCCC(=O)NO)cs1	–	–	–	–	–	5.47	5.78	–	–

The next lines start with results.

pIC50 [1]	pIC50 (Histone deacetylase 8)	pIC50 (Histone deacetylase 1)	pIC50 (Histone deacetylase 3)	pIC50 (Histone deacetylase 2)	SMILES	pIC50 (HCT-116)	pIC50 (NCI-H522 [2])	Activity (NCI-H522 [3])	also measured
6.80	5.74	6.05	5.96	5.77	C#Cc1nc(/C=C/C(=O)NO)cs1	–	–	–	inhibition [7]: Active
6.80	6.17	6.00	5.51	5.92	C#Cc1nc(/C=C/C=C/C(=O)NO)cs1	–	–	–	Activity (NCI-H522 [8]): Active; pIC50 (Histone deacetylase 4): 5.68
